In brackets after ≈: the same amount, converted by molar mass.
Molecular target: T1, Plasma kallikrein (Homo sapiens, UniProt P03952)
T1 sequence (P03952 20-390 limits assumed): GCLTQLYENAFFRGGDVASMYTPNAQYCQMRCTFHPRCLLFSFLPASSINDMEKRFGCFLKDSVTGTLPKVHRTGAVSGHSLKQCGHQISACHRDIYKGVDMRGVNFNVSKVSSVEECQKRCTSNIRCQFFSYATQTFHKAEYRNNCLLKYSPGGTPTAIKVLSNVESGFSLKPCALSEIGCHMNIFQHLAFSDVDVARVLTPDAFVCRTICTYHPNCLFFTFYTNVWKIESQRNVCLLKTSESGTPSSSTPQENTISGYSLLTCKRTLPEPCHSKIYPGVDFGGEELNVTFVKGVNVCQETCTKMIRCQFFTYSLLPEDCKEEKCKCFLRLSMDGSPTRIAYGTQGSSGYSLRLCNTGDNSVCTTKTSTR
T1 sequence (P03952 391-638 limits assumed): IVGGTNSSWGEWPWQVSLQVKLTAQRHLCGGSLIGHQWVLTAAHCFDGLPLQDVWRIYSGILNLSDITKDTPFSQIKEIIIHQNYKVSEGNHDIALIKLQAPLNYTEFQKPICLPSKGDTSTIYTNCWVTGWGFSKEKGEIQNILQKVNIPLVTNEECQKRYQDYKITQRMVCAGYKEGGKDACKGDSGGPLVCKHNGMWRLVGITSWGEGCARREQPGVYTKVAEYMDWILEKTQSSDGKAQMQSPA
Assay: Inhibition of human plasma kallikrein using H-D-Pro-Phe-Arg-AFC as flurogenic substrate preincubated for 5 mins followed by substrate addition by fluorometer analysis
Type: cell-free
Conditions: not given
`Cc1cc(C(=O)NCc2ccc(CN)cc2)c(C)n1CCCCCc1ccccc1` showed an IC50 of 3.8 µM.
For `COCc1nn(Cc2ccc(Cn3ccccc3=O)cc2)cc1C(=O)NCc1ncc(F)cc1F`, the IC50 was 2.22 µM.
Work on `Cc1cc(C(=O)NCc2ccc(CN)cc2)c(C)n1CCCCc1ccccc1` yielded an IC50 of 0.92 µM.
`COCc1nn(Cc2ccc(Cn3ccccc3=O)cc2)cc1C(=O)NCc1ncc(C)c(OC)c1C` showed an IC50 of 0.037 µM.
Compound `COc1ccnc(CNC(=O)c2cn(Cc3ccc(Cn4ccccc4=O)cc3)nc2C2CC2)c1F` has an IC50 of 0.0044 µM.
Compound `Cc1cc(C(=O)NCc2ccc(CN)cc2)c(C)n1Cc1cccs1` has an IC50 of 2.7 µM.
`COCc1nn(Cc2ccc(Cn3ccccc3=O)cc2)cc1C(=O)NCc1nc(C)ccc1F` showed an IC50 of 0.9 µM.
Work on `Cc1cc(C(=O)NCc2ccc(CN)cc2)c(C)n1Cc1cccc(-c2cccnc2)n1` yielded an IC50 of 0.58 µM.
`COCc1nn(Cc2ccc(Cn3ccccc3=O)cc2)cc1C(=O)NCc1nccc(C)c1Cl` gave an IC50 of 0.3 µM.
`O=C(NCc1c(Cl)cccc1Cl)c1cnn(Cc2ccc(Cn3ccccc3=O)cc2)c1` gave an IC50 of 0.04 µM.
With `Cc1cc(C(=O)NCc2ccc(CN)cc2)c(C)n1Cc1csc(Cc2ccccc2)n1` the IC50 was 2.7 µM.
`Cc1cc(C(=O)NCc2ccc(C(=N)N)cc2)c(C)n1Cc1ccccc1` gave an IC50 of 0.0055 µM.
`COc1ccnc(CNC(=O)c2cnn(Cc3ccc(Cn4ccccc4=O)cc3)c2)c1F` showed an IC50 of 0.0051 µM.
Compound `COCc1nn(Cc2ccc(Cn3ccccc3=O)cc2)cc1C(=O)NCc1nccc(C)c1F` has an IC50 of 0.14 µM.
`Cc1cc(C(=O)NCc2ccc(CN)cc2)c(C)n1CCc1ccccc1` showed an IC50 greater than 10 µM.
For `COCc1nn(Cc2ccc(Cn3ccccc3=O)cc2)cc1C(=O)NCc1ncc(Cl)cc1F`, the IC50 was 0.16 µM.

Test system: not listed separately
Assay: Metabolic stability in human liver microsomes assessed as intrinsic clearance per mg of protein measured upto 60 mins in presence of NADPH regenerating system by LC-MS/MS analysis
Type: ADME, Microsome
Conditions: microsomes, 1 h
Work on `Cc1cnn(Cc2ccc(Cn3cc(C(=O)NCc4ccc5c(N)nccc5c4)cn3)cc2)c1` yielded a microsomal intrinsic clearance of 181 µL/min.
For `COc1cccc(CNC(=O)c2cn(Cc3ccc(Cn4ccccc4=O)cc3)nc2C2CC2)c1F`, the microsomal intrinsic clearance was 170 µL/min.
Work on `COCc1nn(Cc2ccc(Cn3ccccc3=O)cc2)cc1C(=O)NCc1c(Cl)ccc(OC)c1F` yielded a microsomal intrinsic clearance of 120 µL/min.
For `COc1ccnc(CNC(=O)c2cn(Cc3ccc(Cn4ccccc4=O)cc3)nc2C2CC2)c1F`, the microsomal intrinsic clearance was 49 µL/min.
For `COc1ccnc(CNC(=O)c2cnn(Cc3ccc(Cn4ccccc4=O)cc3)c2)c1F`, the microsomal intrinsic clearance was 2 µL/min.

Molecular target: T1, Plasma kallikrein
Assay: Inhibition of human plasma kallikrein using H-D-Pro-Phe-Arg-AFC as flurogenic substrate at 1000 nM preincubated for 5 mins followed by substrate addition by fluorometer analysis relative to control
Type: cell-free
Conditions: not given
Method in brief: (§1)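 Crude library compounds (unpurified, dissolved in DMSO) were screened twice, once at each of the single concentrations. Human plasma kallikrein was preincubated with compound for 5 min, then H-D-Pro-Phe-Arg-AFC was added. Activity was followed as the kinetic rate of fluorogenic substrate cleavage, and percent inhibition was calculated relative to control.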
With `Cc1cccc(CNC(=O)c2cnn(Cc3ccc(Cn4ccccc4=O)cc3)c2)c1` the inhibition was 57%.
Compound `O=C(NCc1ccccc1)c1cnn(Cc2ccc(Cn3ccccc3=O)cc2)c1` has an inhibition of 29%.
In the case of `COc1ccc(CNC(=O)c2cnn(Cc3ccc(Cn4ccccc4=O)cc3)c2)cc1`, the inhibition is reported as 72%.
With `O=C(NCc1ccc(Cl)cc1)c1cnn(Cc2ccc(Cn3ccccc3=O)cc2)c1` the inhibition was 60%.
For `COc1ccccc1CNC(=O)c1cnn(Cc2ccc(Cn3ccccc3=O)cc2)c1`, the inhibition was 63%.
For `O=C(NCc1ccccc1Cl)c1cnn(Cc2ccc(Cn3ccccc3=O)cc2)c1`, the inhibition was 67%.
Compound `O=C(NCc1ccccc1F)c1cnn(Cc2ccc(Cn3ccccc3=O)cc2)c1` has an inhibition of 59%.
With `Cc1ccccc1CNC(=O)c1cnn(Cc2ccc(Cn3ccccc3=O)cc2)c1` the inhibition was 62%.
Work on `O=C(NCc1c(Cl)cccc1Cl)c1cnn(Cc2ccc(Cn3ccccc3=O)cc2)c1` yielded an inhibition of 94%.
For `O=C(NCc1cccc(Cl)c1)c1cnn(Cc2ccc(Cn3ccccc3=O)cc2)c1`, the inhibition was 74%.

Molecular target: T1, Plasma kallikrein
Assay: Inhibition of human plasma kallikrein using H-D-Pro-Phe-Arg-AFC as flurogenic substrate at 100 nM preincubated for 5 mins followed by substrate addition by fluorometer analysis relative to control
Type: cell-free
Conditions: not given
Method in brief: as §1
Compound `Cc1cccc(CNC(=O)c2cnn(Cc3ccc(Cn4ccccc4=O)cc3)c2)c1` has an inhibition of 11%.
With `O=C(NCc1ccccc1)c1cnn(Cc2ccc(Cn3ccccc3=O)cc2)c1` the inhibition was 0%.
Work on `COc1ccc(CNC(=O)c2cnn(Cc3ccc(Cn4ccccc4=O)cc3)c2)cc1` yielded an inhibition of 17%.
`O=C(NCc1ccc(Cl)cc1)c1cnn(Cc2ccc(Cn3ccccc3=O)cc2)c1` gave an inhibition of 13%.
`COc1ccccc1CNC(=O)c1cnn(Cc2ccc(Cn3ccccc3=O)cc2)c1` gave an inhibition of 11%.
`O=C(NCc1ccccc1Cl)c1cnn(Cc2ccc(Cn3ccccc3=O)cc2)c1` showed an inhibition of 12%.
`O=C(NCc1ccccc1F)c1cnn(Cc2ccc(Cn3ccccc3=O)cc2)c1` showed an inhibition of 13%.
With `Cc1ccccc1CNC(=O)c1cnn(Cc2ccc(Cn3ccccc3=O)cc2)c1` the inhibition was 12%.
In the case of `O=C(NCc1c(Cl)cccc1Cl)c1cnn(Cc2ccc(Cn3ccccc3=O)cc2)c1`, the inhibition is reported as 56%.
For `O=C(NCc1cccc(Cl)c1)c1cnn(Cc2ccc(Cn3ccccc3=O)cc2)c1`, the inhibition was 20%.

Test system: not listed separately
Assay: Kinetic solubility of the compound in 0.1N HCl
Conditions: not given
`COCc1nn(Cc2ccc(Cn3ccccc3=O)cc2)cc1C(=O)NCc1cccc(O)c1F` showed a solubility kinetic greater than 0.12 mg/mL.
`COc1cccc(CNC(=O)c2cn(Cc3ccc(Cn4ccccc4=O)cc3)nc2C2CC2)c1F` gave a solubility kinetic greater than 0.11 mg/mL.
With `COCc1nn(Cc2ccc(Cn3ccccc3=O)cc2)cc1C(=O)NCc1cc(OC)ccc1F` the solubility kinetic was greater than 0.12 mg/mL.
`CCc1cccc(CNC(=O)c2cn(Cc3ccc(Cn4ccccc4=O)cc3)nc2COC)c1F` showed a solubility kinetic of 0.029 mg/mL (≈ 59.4 µM).
`COCc1nn(Cc2ccc(Cn3ccccc3=O)cc2)cc1C(=O)NCc1c(Cl)ccc(OC)c1F` gave a solubility kinetic greater than 0.12 mg/mL.
`COc1cccc(CNC(=O)c2cn(Cc3ccc(Cn4ccccc4=O)cc3)nc2N(C)C)c1F` gave a solubility kinetic greater than 0.12 mg/mL.

Test system: not listed separately
Assay: Kinetic solubility of the compound in aqueous assay buffer at pH 7.7
Conditions: not given
Work on `COCc1nn(Cc2ccc(Cn3ccccc3=O)cc2)cc1C(=O)NCc1cccc(O)c1F` yielded a solubility kinetic greater than 0.12 mg/mL.
`COc1cccc(CNC(=O)c2cn(Cc3ccc(Cn4ccccc4=O)cc3)nc2C2CC2)c1F` gave a solubility kinetic of 0.058 mg/mL (≈ 119 µM).
`COCc1nn(Cc2ccc(Cn3ccccc3=O)cc2)cc1C(=O)NCc1cc(OC)ccc1F` gave a solubility kinetic greater than 0.12 mg/mL.
In the case of `CCc1cccc(CNC(=O)c2cn(Cc3ccc(Cn4ccccc4=O)cc3)nc2COC)c1F`, the solubility kinetic is reported as greater than 0.12 mg/mL.
Compound `COCc1nn(Cc2ccc(Cn3ccccc3=O)cc2)cc1C(=O)NCc1c(Cl)ccc(OC)c1F` has a solubility kinetic greater than 0.12 mg/mL.
Compound `COc1cccc(CNC(=O)c2cn(Cc3ccc(Cn4ccccc4=O)cc3)nc2N(C)C)c1F` has a solubility kinetic greater than 0.12 mg/mL.

Reference: ChEMBL document CHEMBL5108074 (J Med Chem, 2022)
